ChEMBL document CHEMBL1221227, “Nanomolar potency pyrimido-pyrrolo-quinoxalinedione CFTR inhibitor reduces cyst size in a polycystic kidney disease model” (J Med Chem, 2009)
The source made the active and inactive calls. The rule behind the calls is not given here.

Assays:
[1] = molecular target: T1, Cystic fibrosis transmembrane conductance regulator (Homo sapiens, UniProt P13569); test: Inhibition of human CFTR expressed in rat FRT cells coexpressing halide indicator YFP-H148Q assessed as inhibition of halide influx at 25 uM preincubated for 15 mins by FLIPR; type: cell-based
Procedure, shortened: (§1)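 FRT cells coexpressing human CFTR and YFP halide sensor, assayed 48 h after plating at confluence. After PBS washes, CFTR activated with 5 µM forskolin, 100 µM IBMX and 25 µM apigenin. Compound added 5 min later and incubated 15 min. Fluorescence read 2 s baseline, then 10 s after iodide-substituted PBS addition. Initial iodide influx rate obtained by nonlinear regression.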
Target sequence in this assay (P13569 whole entry, looked up): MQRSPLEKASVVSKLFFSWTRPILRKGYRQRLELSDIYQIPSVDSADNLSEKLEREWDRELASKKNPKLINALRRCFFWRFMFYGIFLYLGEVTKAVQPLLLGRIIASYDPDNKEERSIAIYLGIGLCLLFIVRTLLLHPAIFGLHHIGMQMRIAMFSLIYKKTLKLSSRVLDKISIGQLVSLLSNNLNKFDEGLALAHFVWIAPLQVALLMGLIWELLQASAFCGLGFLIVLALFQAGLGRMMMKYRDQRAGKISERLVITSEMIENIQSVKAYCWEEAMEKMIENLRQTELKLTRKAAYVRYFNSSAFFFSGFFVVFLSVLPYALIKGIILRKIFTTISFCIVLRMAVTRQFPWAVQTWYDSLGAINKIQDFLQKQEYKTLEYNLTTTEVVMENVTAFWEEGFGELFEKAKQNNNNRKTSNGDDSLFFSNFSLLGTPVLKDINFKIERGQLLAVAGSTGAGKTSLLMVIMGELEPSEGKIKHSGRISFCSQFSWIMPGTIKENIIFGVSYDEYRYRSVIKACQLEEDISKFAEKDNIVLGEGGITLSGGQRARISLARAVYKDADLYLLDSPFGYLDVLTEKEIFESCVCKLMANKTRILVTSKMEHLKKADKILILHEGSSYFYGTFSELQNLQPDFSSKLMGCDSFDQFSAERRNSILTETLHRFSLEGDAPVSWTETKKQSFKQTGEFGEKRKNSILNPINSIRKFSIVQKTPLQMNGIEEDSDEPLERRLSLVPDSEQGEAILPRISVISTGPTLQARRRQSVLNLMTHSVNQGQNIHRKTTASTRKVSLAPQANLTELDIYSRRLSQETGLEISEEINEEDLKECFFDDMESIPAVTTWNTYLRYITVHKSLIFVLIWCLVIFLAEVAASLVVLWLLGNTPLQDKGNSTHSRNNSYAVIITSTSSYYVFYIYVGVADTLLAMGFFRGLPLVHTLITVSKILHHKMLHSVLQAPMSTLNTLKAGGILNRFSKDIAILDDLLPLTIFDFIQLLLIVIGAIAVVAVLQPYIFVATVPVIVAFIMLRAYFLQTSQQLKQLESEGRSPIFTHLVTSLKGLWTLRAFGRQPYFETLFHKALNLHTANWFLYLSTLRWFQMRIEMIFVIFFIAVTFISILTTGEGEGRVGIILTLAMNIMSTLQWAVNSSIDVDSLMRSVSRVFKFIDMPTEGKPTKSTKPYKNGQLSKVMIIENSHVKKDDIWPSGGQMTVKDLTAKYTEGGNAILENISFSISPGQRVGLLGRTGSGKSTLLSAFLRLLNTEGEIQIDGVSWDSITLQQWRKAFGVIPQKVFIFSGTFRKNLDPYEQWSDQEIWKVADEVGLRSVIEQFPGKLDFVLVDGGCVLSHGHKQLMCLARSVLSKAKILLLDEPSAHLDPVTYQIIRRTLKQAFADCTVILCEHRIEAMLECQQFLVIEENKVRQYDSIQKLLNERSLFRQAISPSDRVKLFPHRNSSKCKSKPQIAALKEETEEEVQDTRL

[2] = molecular target: T1, Cystic fibrosis transmembrane conductance regulator; test: Inhibition of human CFTR expressed in rat FRT cells coexpressing halide indicator YFP-H148Q assessed as inhibition of halide influx at 5 uM preincubated for 15 mins by FLIPR; type: cell-based; procedure, shortened: as §1
Target sequence in this assay (P13569 whole entry, looked up): as above

[3] = molecular target: T1, Cystic fibrosis transmembrane conductance regulator; details: T84, 10 uM
Target sequence in this assay (P13569 whole entry, looked up): as above

CHO-K1 [4] = test: Effect on basal cAMP production in CHOK1 cells at 10 uM; type: functional, cell-based; details: Cricetulus griseus
Procedure, shortened: (§2)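 cAMP measured in CHO-K1 cells under basal conditions and after 20 µM forskolin, with or without compound at 10 µM; SE, n = 4.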

[5] = molecular target: T1, Cystic fibrosis transmembrane conductance regulator; test: Inhibition of human CFTR expressed in rat FRT cells assessed as inhibition of CPT-cAMP-induced apical membrane current in presence of transepithelial chloride gradient and basolateral membrane permeabilization with amphotericin B by short-circuit current analysis; type: cell-based
Procedure, shortened: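 FRT cells stably coexpressing human wild-type CFTR, mounted in Ussing chambers. Apical 75 mM NaCl/75 mM Na gluconate, basolateral 150 mM NaCl (pH 7.3), basolateral membrane permeabilized with 250 µg/mL amphotericin B, air-bubbled, 37 °C. CFTR activated by 100 µM CPT-cAMP, then increasing inhibitor concentrations added cumulatively. Apical current recorded continuously; dose–response, SE n = 4.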
Target sequence in this assay (P13569 whole entry): as the sequence (P13569 whole entry, looked up) above

Epithelial cell [6] = test: Inhibition of calcium-activated chloride channel in CFTR deficient human bronchial epithelial cells assessed as inhibition of UTP-induced chloride current at 10 uM; type: cell-based
Procedure, shortened: (§3)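 Ussing-chamber short-circuit current in cystic fibrosis (CFTR-deficient) human bronchial epithelial cells, Krebs-bicarbonate both sides, 5% CO2 in air, 37 °C. ENaC blocked with 10 µM amiloride. Calcium-activated chloride channels stimulated with 100 µM UTP, compound added as indicated.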

CHO-K1 [7] = test: Effect on forskolin-induced cAMP production in CHOK1 cells at 10 uM; type: functional, cell-based; details: Cricetulus griseus; procedure, shortened: as §2
Kidney [8] = test: Inhibition of cyst formation in 8-Br-cAMP treated embryonic mouse kidney organ culture model of polycystic kidney disease at 0.5 uM by transmission light microscopy; type: functional
Procedure, shortened: (§4)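 E13.5 mouse metanephroi cultured on porous inserts in defined DMEM/Ham's F-12 (insulin, transferrin, selenium, prostaglandin E, T3) at 37 °C. Medium with 100 µM 8-Br-cAMP, with or without compound, replaced every 12 h. After 4 days, cyst area fraction measured by transmission light microscopy (SE, 6–8 kidneys), or paraffin sections H&E-stained (three kidneys per condition).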

[9] = molecular target: T1, Cystic fibrosis transmembrane conductance regulator; details: Epithelial cell, 10 uM
Target sequence in this assay (P13569 whole entry, looked up): as above

Kidney [10] = test: Reduction in fluid accumulation in 3 days 8-Br-cAMP treated embryonic mouse kidney organ culture model of polycystic kidney disease at 5 uM after 1 or 2 days by transmission light microscopy; type: functional, tissue-based
Procedure, shortened: (§5)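 E13.5 mouse metanephroi in defined organ-culture medium with 100 µM 8-Br-cAMP, changed every 12 h, 37 °C. Compound (5 µM) added at day 3 to kidneys with preformed cysts. Cyst area fraction by transmission light microscopy at day 5, six kidneys, SE.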

[11] = molecular target: T1, Cystic fibrosis transmembrane conductance regulator; test: Inhibition of CFTR in nonpermeabilized human bronchial epithelial cells assessed as inhibition of forskolin and IBMX-induced chloride current at by short-circuit current analysis; type: cell-based, Epithelial cell
Procedure, shortened: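 Ussing chamber short-circuit current in nonpermeabilized primary human bronchial epithelial cells on inserts; Krebs-bicarbonate both sides, bubbled with 5% CO2 in air, 37 °C. CFTR maximally activated by 10 µM forskolin plus 100 µM IBMX, then inhibitor added; current recorded continuously with voltage clamp.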
Target sequence in this assay (P13569 whole entry): as the sequence (P13569 whole entry, looked up) above

Epithelial cell [12] = test: Inhibition of calcium-activated chloride channel in CFTR deficient human bronchial epithelial cells assessed as inhibition of UTP-induced chloride current at 20 uM; type: cell-based; procedure, shortened: as §3
[13] = molecular target: T1, Cystic fibrosis transmembrane conductance regulator; details: FRT, 0.5 uM
Target sequence in this assay (P13569 whole entry, looked up): as above

Kidney [14] = test: Reduction in cyst expansion in 8-Br-cAMP treated embryonic mouse kidney organ culture model of polycystic kidney disease by transmission light microscopy; type: functional, tissue-based; procedure, shortened: as §4
Kidney [15] = test: Inhibition of cyst formation in 8-Br-cAMP treated embryonic mouse kidney organ culture model of polycystic kidney disease at 5 uM by transmission light microscopy; type: functional, tissue-based; procedure, shortened: as §4
Kidney [16] = test: Reduction in size of preformed cysts in 8-Br-cAMP treated embryonic mouse kidney organ culture model of polycystic kidney disease by transmission light microscopy; type: functional, tissue-based; procedure, shortened: as §5
Kidney [17] = test: Inhibition of cyst formation in 8-Br-cAMP treated embryonic mouse kidney organ culture model of polycystic kidney disease at 2.5 uM by transmission light microscopy; type: functional, tissue-based
Procedure, shortened: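 E13.5 mouse metanephroi cultured on porous inserts in defined DMEM/Ham's F-12 (insulin, transferrin, selenium, prostaglandin E, T3) at 37 °C. Medium with 100 µM 8-Br-cAMP, with or without inhibitor, replaced every 12 h. After 4 days, transmission light micrographs scored as fractional kidney area occupied by cysts (6–8 kidneys, SE).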

Kidney [18] = test: Reduction in cyst size in 8-Br-cAMP treated embryonic mouse kidney organ culture model of polycystic kidney disease by hematoxylin and eosin staining after 4 days; type: functional, tissue-based; procedure, shortened: as §4
[19] = molecular target: T1, Cystic fibrosis transmembrane conductance regulator; test: Inhibition of CFTR
Procedure, shortened: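 Ussing-chamber apical membrane current in CFTR-expressing FRT cells under a chloride gradient: apical 75 mM NaCl/75 mM Na gluconate, basolateral 150 mM NaCl, pH 7.3. Basolateral membrane permeabilized with 250 µg/mL amphotericin B, air-bubbled, 37 °C. CFTR activated by 100 µM CPT-cAMP, then compound added at increasing concentrations. Dose–response, SE n = 4.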
Target sequence in this assay (P13569 whole entry): as the sequence (P13569 whole entry, looked up) above

| Compound | inhibition [1] | inhibition [2] | also measured |
| --- | --- | --- | --- |
| Cc1cccc(-c2c3c(=O)n(C)c(=O)n(C)c3c3n2-c2ccccc2NC3c2ccc(C)o2)c1 (stereo unspecified) | 98% | 82% | – |
| Cn1c(=O)c2c(-c3ccccc3)n3c(c2n(C)c1=O)C(c1ccccc1)Nc1ccccc1-3 (stereo unspecified) | 92% | 61% | – |
| Cn1c(=O)c2c(-c3ccccc3F)n3c(c2n(C)c1=O)C(c1cccc(Cl)c1)Nc1ccccc1-3 (stereo unspecified) | 98% | 70% | – |
| Cc1ccccc1-c1c2c(=O)n(C)c(=O)n(C)c2c2n1-c1ccccc1NC2c1cccc([N+](=O)[O-])c1 (stereo unspecified) | 96% | 64% | – |
| COc1cccc(C2Nc3ccccc3-n3c(-c4cccc(C)c4)c4c(=O)n(C)c(=O)n(C)c4c32)c1 (stereo unspecified) | 98% | 73% | – |
| COc1cccc(C2Nc3ccccc3-n3c(-c4ccccc4C)c4c(=O)n(C)c(=O)n(C)c4c32)c1 (stereo unspecified) | 94% | 62% | – |
| COc1cccc(C2Nc3ccccc3-n3c(-c4ccccc4)c4c(=O)n(C)c(=O)n(C)c4c32)c1 (stereo unspecified) | 86% | 63% | – |
| Cc1ccc(C2Nc3cc(C)c(C)cc3-n3c(-c4ccccc4F)c4c(=O)n(C)c(=O)n(C)c4c32)o1 (stereo unspecified) | 87% | 80% | – |
| Cc1cccc(-c2c3c(=O)n(C)c(=O)n(C)c3c3n2-c2ccccc2NC3c2ccccc2F)c1 (stereo unspecified) | 80% | 67% | – |
| Cc1cc2c(cc1C)-n1c(-c3ccccc3)c3c(=O)n(C)c(=O)n(C)c3c1C(c1ccc(O)cc1)N2 (stereo unspecified) | 99% | 80% | – |
| Cc1ccc(C2Nc3ccccc3-n3c(-c4ccccc4C)c4c(=O)n(C)c(=O)n(C)c4c32)o1 (stereo unspecified) | 97% | 86% | – |
| COc1cc(O)ccc1C1Nc2ccccc2-n2c(-c3ccccc3)c3c(=O)n(C)c(=O)n(C)c3c21 (stereo unspecified) | 56% | 5% | – |
| O=C(CNc1ccc2ccccc2c1)N/N=C/c1cc(Br)c(O)c(Br)c1O | – | – | IC50 [19]: 5000 nM |
| Cc1cccc(-c2c3c(=O)n(C)c(=O)n(C)c3c3n2-c2ccccc2NC3c2ccc(O)cc2)c1 (stereo unspecified) | 94% | 71% | – |
| Cc1cccc(C2Nc3ccccc3-n3c(-c4ccccc4C)c4c(=O)n(C)c(=O)n(C)c4c32)c1 (stereo unspecified) | 100% | 46% | – |
| O=C(O)c1ccc(/C=C2\SC(=S)N(c3cccc(C(F)(F)F)c3)C2=O)cc1 | – | – | IC50 [19]: 300 nM |
| Cn1c(=O)c2c(-c3ccccc3)n3c(c2n(C)c1=O)C(c1cccc(F)c1F)Nc1ccccc1-3 (stereo unspecified) | 93% | 72% | – |

Now from value to compound, other results behind:

| inhibition [1] | inhibition [2] | Compound | also measured |
| --- | --- | --- | --- |
| 97% | 51% | Cc1ccccc1-c1c2c(=O)n(C)c(=O)n(C)c2c2n1-c1ccccc1NC2c1ccccc1 (stereo unspecified) | – |
| 90% | 84% | Cc1ccc(C2Nc3cc(C)c(C)cc3-n3c(-c4ccccc4)c4c(=O)n(C)c(=O)n(C)c4c32)o1 (stereo unspecified) | – |
| 97% | 62% | COc1cccc(C2Nc3ccccc3-n3c(-c4ccccc4F)c4c(=O)n(C)c(=O)n(C)c4c32)c1 (stereo unspecified) | – |
| 90% | 60% | Cn1c(=O)c2c(-c3ccccc3)n3c(c2n(C)c1=O)C(c1cccc([N+](=O)[O-])c1)Nc1ccccc1-3 (stereo unspecified) | – |
| 97% | 87% | Cc1ccc(C2Nc3ccccc3-n3c(-c4ccccc4)c4c(=O)n(C)c(=O)n(C)c4c32)o1 (stereo unspecified) | inhibition [3]: 100%; Activity (CHO-K1 [4]): inactive; IC50 [5]: 90 nM; Activity (Epithelial cell [6]): inactive; Activity (CHO-K1 [7]): inactive; inhibition at 0.5 µM (Kidney [8]): 60%; inhibition [9]: 100%; inhibition (Kidney [10]): Active; IC50 [11]: < 1000 nM; Activity (Epithelial cell [12]): inactive; inhibition [13]: 65%; Activity (Kidney [14]): Active; Activity (Kidney [15]): Active; Activity (Kidney [16]): Active; inhibition (Kidney [17]): Active; inhibition (Kidney [18]): Active |
| 86% | 64% | Cn1c(=O)c2c(-c3ccccc3)n3c(c2n(C)c1=O)C(c1ccc(O)cc1)Nc1ccccc1-3 (stereo unspecified) | – |
| 93% | 53% | Cc1cccc(-c2c3c(=O)n(C)c(=O)n(C)c3c3n2-c2ccccc2NC3c2cccc(F)c2)c1 (stereo unspecified) | – |
| 94% | 61% | Cc1cccc(-c2c3c(=O)n(C)c(=O)n(C)c3c3n2-c2ccccc2NC3c2cccc([N+](=O)[O-])c2F)c1 (stereo unspecified) | – |
| 81% | 61% | Cn1c(=O)c2c(-c3ccccc3)n3c(c2n(C)c1=O)C(c1ccccc1F)Nc1ccccc1-3 (stereo unspecified) | – |
